Measured values gathered from unrelated publications.
Protocols differ between the studies behind these lines.
CA12: Carbonic anhydrase 12 (CA12, Homo sapiens, UniProt O43570)
GHSR: Growth hormone secretagogue receptor type 1 (GHSR, Homo sapiens, UniProt Q92847)
DRD3: D(3) dopamine receptor (DRD3, Homo sapiens, UniProt P35462)
ACE: Angiotensin-converting enzyme (ACE, Homo sapiens, UniProt P12821)
GLP1R: Glucagon-like peptide 1 receptor (GLP1R, Homo sapiens, UniProt P43220)

N#C[Se]Cc1cc(=O)oc2cc(O)ccc12  Ki (CA12; enzyme activity, inhibitor, stopped-flow): 0.0933 µM
CC[C@H](C)[C@H](NC(=O)[C@H](C)NC(=O)[C@H](C)NC(=O)[C@H](CCC(=O)O)NC(=O)[C@H](CCCNC(=N)N)NC(=O)[C@H](C)NC(=O)[C@H](CC(C)C)NC(=O)[C@H](CC(C)C)NC(=O)[C@H](CCCNC(=N)N)NC(=O)[C@H](CCCNC(=N)N)NC(=O)[C@H](CCC(=O)O)NC(=O)[C@H](Cc1c[nH]cn1)NC(=O)[C@H](CCC(=O)O)NC(=O)[C@@H]1CCCN1C(=O)[C@H](CO)NC(=O)[C@H](CC(C)C)NC(=O)[C@H](Cc1ccccc1)NC(=O)[C@H](Cc1c[nH]c2ccccc12)NC(=O)[C@H](CO)NC(=O)CN)C(=O)N1CCC[C@H]1C(=O)N1CCC[C@H]1C(=O)N1CCC[C@H]1C(=O)N1CCC[C@H]1C(=O)N[C@H](C(=O)N1CCC[C@H]1C(=O)N1CCC[C@H]1C(=O)N[C@@H](CC(C)C)C(=O)O)C(C)C  EC50 (GHSR; calcium signal, agonist, fluorescence): 0.27 µM
Cc1[nH]c(C)c(S(=O)(=O)Nc2ccc(S(F)(F)(F)(F)F)cc2)c1C(=O)N1CCC(F)(F)C1  IC50 (DRD3; β-arrestin recruitment, antagonist): 2.3 µM
CC(C)C[C@H](NC(=O)[C@@H](N)C(C)C)C(=O)N[C@@H](CO)C(=O)N1CCC[C@H]1C(=O)N[C@@H](CCC(N)=O)C(=O)O  IC50 (ACE; enzyme activity, inhibitor, absorbance): 105 µM
COC(=O)c1ccc(NS(=O)(=O)c2c(C)[nH]c(C)c2C(=O)N2CCC(F)(F)C2)cc1Cl  IC50 (DRD3; β-arrestin recruitment, antagonist): 33 µM
CCCCC1CNC2CCc3ccc(OC)cc3C12 (racemic)  Ki (DRD3; ligand displacement, radioligand): 5.03 µM
CC[C@H](C)[C@H](NC(=O)[C@H](Cc1ccccc1)NC(=O)[C@H](CCC(N)=O)NC(=O)[C@H](CCCNC(=N)N)NC(=O)[C@@H](NC(=O)[C@H](C)NC(=O)[C@H](CCCCN)NC(=O)[C@H](CCCNC(=N)N)NC(=O)[C@H](CCC(=O)O)NC(=O)[C@H](CC(C)C)NC(=O)[C@H](CC(C)C)NC(=O)[C@H](CCC(=O)O)NC(=O)[C@H](CO)NC(=O)[C@H](Cc1c[nH]c2ccccc12)NC(=O)[C@H](CC(C)C)NC(=O)[C@H](CO)NC(=O)[C@@H](NC(=O)[C@H](Cc1ccccc1)NC(=O)[C@H](CCC(=O)O)NC(=O)[C@H](CC(C)C)NC(=O)[C@H](CCC(=O)O)NC(=O)CNC(=O)[C@@H]1CCCN1)[C@@H](C)O)C(C)C)C(=O)N[C@@H](CCC(=O)O)C(=O)N[C@@H](CC(=O)O)C(=O)N[C@@H](CC(C)C)C(=O)N[C@@H](CCCCN)C(=O)N[C@@H](CCCCN)C(=O)O  IC50 (GLP1R; calcium signal, antagonist, fluorescence): 0.874 µM
Cc1[nH]c(C)c(S(=O)(=O)Nc2ccc(S(=O)(=O)F)c(Cl)c2)c1C(=O)N1CCC(F)(F)C1  IC50 (DRD3; β-arrestin recruitment, antagonist): 0.93 µM
O=C(Nc1ccc2c(c1)C=CCP(=O)(O)O2)c1ccc(Br)cc1  Ki (CA12; enzyme activity, inhibitor, stopped-flow): 0.0844 µM
CCC(CNc1nc(-c2cn3ccnc3cc2C)nc2ccccc12)c1ccccc1 (centres unmarked)  IC50 (Sodium-dependent dopamine transporter (SLC6A3, Homo sapiens, UniProt Q01959); transporter uptake, inhibitor, radiometric): 9.86 µM
O=C(Nc1ccc2c(c1)C=CCP(=O)(O)O2)c1ccc2ccccc2c1  Ki (CA12; enzyme activity, inhibitor, stopped-flow): 0.0272 µM
CC[C@H](C)[C@H](NC(=O)[C@H](C)NC(=O)[C@H](C)NC(=O)[C@H](CCC(=O)O)NC(=O)[C@H](CCCNC(=N)N)NC(=O)[C@H](C)NC(=O)[C@H](CC(C)C)NC(=O)[C@H](CC(C)C)NC(=O)[C@H](CCCNC(=N)N)NC(=O)[C@H](CCCNC(=N)N)NC(=O)[C@H](C)NC(=O)[C@H](Cc1c[nH]cn1)NC(=O)[C@H](CCC(=O)O)NC(=O)[C@@H]1CCCN1C(=O)[C@H](CO)NC(=O)[C@H](CC(C)C)NC(=O)[C@H](Cc1ccccc1)NC(=O)[C@H](Cc1c[nH]c2ccccc12)NC(=O)[C@H](CO)NC(=O)CN)C(=O)N1CCC[C@H]1C(=O)N1CCC[C@H]1C(=O)N1CCC[C@H]1C(=O)N1CCC[C@H]1C(=O)N[C@H](C(=O)N[C@H](C(=O)N1CCC[C@H]1C(=O)N[C@@H](CC(C)C)C(=O)O)C(C)C)C(C)C  EC50 (GHSR; calcium signal, agonist, fluorescence): 0.15 µM
O=C(Nc1ccccc1)Nc1ccc2c(c1)C=CCP(=O)(O)O2  Ki (CA12; enzyme activity, inhibitor, stopped-flow): > 10 µM
NC(=O)CC[C@H](N)C(=O)NCC(=O)NCC(=O)N[C@@H](CC(=O)O)C(=O)N[C@@H](Cc1ccccc1)C(=O)O  IC50 (ACE; enzyme activity, inhibitor): ~1090 µM
O=C(Nc1ccc2c(c1)C=CCP(=O)(O)O2)c1cccs1  Ki (CA12; enzyme activity, inhibitor, stopped-flow): 0.0746 µM
CC(C)C[C@H](NC(=O)[C@@H](NC(=O)[C@@H](NC(=O)[C@@H]1CCCN1C(=O)[C@@H](N)CCC(=O)O)C(C)C)[C@@H](C)O)C(=O)O  IC50 (ACE; enzyme activity, inhibitor): ~432 µM
CC[C@H](C)[C@H](NC(=O)[C@H](C)NC(=O)[C@H](CCCNC(=N)N)NC(=O)[C@H](CCC(=O)O)NC(=O)[C@H](CCCNC(=N)N)NC(=O)[C@H](CCC(=O)O)NC(=O)[C@H](CC(C)C)NC(=O)[C@H](CC(C)C)NC(=O)[C@H](CCCNC(=N)N)NC(=O)[C@H](CCCNC(=N)N)NC(=O)[C@H](CCC(N)=O)NC(=O)[C@H](Cc1c[nH]cn1)NC(=O)[C@H](CCC(=O)O)NC(=O)[C@@H]1CCCN1C(=O)[C@H](CO)NC(=O)[C@H](CC(C)C)NC(=O)[C@H](Cc1ccccc1)NC(=O)[C@H](Cc1c[nH]c2ccccc12)NC(=O)[C@H](CO)NC(=O)CN)C(=O)N1CCC[C@H]1C(=O)N1CCC[C@H]1C(=O)N1CCC[C@H]1C(=O)N1CCC[C@H]1C(=O)N[C@H](C(=O)N[C@H](C(=O)N1CCC[C@H]1C(=O)N[C@@H](CC(C)C)C(=O)O)C(C)C)C(C)C  EC50 (GHSR; calcium signal, agonist, fluorescence): 0.16 µM
O=C(Nc1ccc2c(c1)C=CCP(=O)(O)O2)c1ccccc1I  Ki (CA12; enzyme activity, inhibitor, stopped-flow): 0.0069 µM
CC[C@H](C)[C@H](NC(=O)[C@H](Cc1ccccc1)NC(=O)[C@H](CC(=O)O)NC(=O)[C@H](CCCNC(=N)N)NC(=O)[C@@H](NC(=O)[C@H](C)NC(=O)[C@H](CCCCN)NC(=O)[C@H](CCCNC(=N)N)NC(=O)[C@H](CCC(=O)O)NC(=O)[C@H](CC(C)C)NC(=O)[C@H](CC(C)C)NC(=O)[C@H](CCC(=O)O)NC(=O)[C@H](CC(=O)O)NC(=O)[C@H](Cc1c[nH]c2ccccc12)NC(=O)[C@H](CC(C)C)NC(=O)[C@H](CO)NC(=O)[C@@H](NC(=O)[C@H](Cc1ccccc1)NC(=O)[C@H](CCC(=O)O)NC(=O)[C@H](CC(C)C)NC(=O)[C@H](CCC(=O)O)NC(=O)CNC(=O)[C@@H]1CCCN1)[C@@H](C)O)C(C)C)C(=O)N[C@@H](C)C(=O)N[C@@H](Cc1c[nH]cn1)C(=O)N[C@@H](CC(C)C)C(=O)N[C@@H](CCCCN)C(=O)N[C@@H](CCC(N)=O)C(=O)O  IC50 (GLP1R; calcium signal, antagonist, fluorescence): 1.61 µM
O=C(Nc1ccc(C(F)(F)F)cc1)Nc1ccc2c(c1)C=CCP(=O)(O)O2  Ki (CA12; enzyme activity, inhibitor, stopped-flow): > 10 µM
